The target in assay [1] is T1, Bromodomain-containing protein 4 (Homo sapiens, UniProt O60885). In words: Inhibition of HIS9-tagged BRD4 (unknown origin) expressed in Escherichia coli BL21 (DE3) cells incubated for 30 mins by AlphaScreen assay.
The target in assay [2] is Nucleosome-remodeling factor subunit BPTF (Homo sapiens, UniProt Q12830). Briefly: Binding affinity to 5FW-labeled BPTF (unknown origin) expressed in Escherichia coli BL21 (DE3) cells by PrOF NMR analysis.
Assay [3] addresses T2, Bromodomain-containing protein 9 (Homo sapiens, UniProt Q9H8M2).
T2 sequence (Q9H8M2 whole entry): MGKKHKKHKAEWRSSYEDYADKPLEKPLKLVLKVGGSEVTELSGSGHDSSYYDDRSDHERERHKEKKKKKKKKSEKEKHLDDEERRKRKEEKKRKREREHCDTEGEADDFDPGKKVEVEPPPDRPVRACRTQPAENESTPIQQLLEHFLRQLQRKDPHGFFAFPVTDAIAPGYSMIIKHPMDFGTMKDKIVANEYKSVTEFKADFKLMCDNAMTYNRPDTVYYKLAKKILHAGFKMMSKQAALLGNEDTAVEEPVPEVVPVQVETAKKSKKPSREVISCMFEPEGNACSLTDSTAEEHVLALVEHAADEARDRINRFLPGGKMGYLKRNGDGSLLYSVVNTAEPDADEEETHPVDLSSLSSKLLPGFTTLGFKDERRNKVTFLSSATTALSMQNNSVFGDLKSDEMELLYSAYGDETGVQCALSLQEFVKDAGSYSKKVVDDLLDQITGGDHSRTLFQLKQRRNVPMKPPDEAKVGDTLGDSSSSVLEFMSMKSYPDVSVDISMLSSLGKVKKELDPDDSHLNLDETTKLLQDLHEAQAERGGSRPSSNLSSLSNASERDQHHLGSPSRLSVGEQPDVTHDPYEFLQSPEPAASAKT
In words: Binding affinity to BRD9 (unknown origin) by BROMOscan method.

Assay [4] addresses T3, Histone acetyltransferase KAT2B (Homo sapiens, UniProt Q92831). Briefly: Binding affinity to PCAF (unknown origin) by BROMOscan method.
Target sequence in this assay (Q92831 whole entry): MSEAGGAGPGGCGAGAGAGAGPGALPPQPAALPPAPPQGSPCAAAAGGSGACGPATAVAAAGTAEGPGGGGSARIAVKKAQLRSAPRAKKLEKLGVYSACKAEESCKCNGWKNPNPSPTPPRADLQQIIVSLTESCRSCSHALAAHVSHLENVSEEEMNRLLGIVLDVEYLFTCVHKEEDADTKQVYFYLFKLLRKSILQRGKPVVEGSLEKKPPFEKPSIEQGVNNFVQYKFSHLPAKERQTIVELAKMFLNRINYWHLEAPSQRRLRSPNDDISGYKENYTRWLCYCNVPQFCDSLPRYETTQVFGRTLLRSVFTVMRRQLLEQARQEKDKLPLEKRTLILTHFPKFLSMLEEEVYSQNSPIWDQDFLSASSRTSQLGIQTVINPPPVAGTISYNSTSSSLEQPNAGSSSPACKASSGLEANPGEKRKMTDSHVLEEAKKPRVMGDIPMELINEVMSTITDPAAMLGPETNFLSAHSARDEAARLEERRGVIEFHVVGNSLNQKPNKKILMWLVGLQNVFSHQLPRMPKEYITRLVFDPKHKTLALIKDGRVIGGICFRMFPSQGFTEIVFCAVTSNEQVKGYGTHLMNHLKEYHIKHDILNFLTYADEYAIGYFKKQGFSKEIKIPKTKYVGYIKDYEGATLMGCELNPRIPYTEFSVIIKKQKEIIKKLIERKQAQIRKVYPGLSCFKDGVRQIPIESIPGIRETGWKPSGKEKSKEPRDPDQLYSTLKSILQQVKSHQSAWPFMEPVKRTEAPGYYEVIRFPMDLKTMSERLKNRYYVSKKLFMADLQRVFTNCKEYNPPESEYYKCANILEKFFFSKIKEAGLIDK
Assay [5] relates to EpH4. In words: Upregulation of sprr1a mRNA in mouse EpH4 cells at 5 uM after 24 hrs by qRT-PCR analysis. In kind it is functional, cell-based. The method, boiled down:
(§1)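 Murine Eph4 mammary epithelial cells were treated at 5 μM for 24 h and harvested in trizol. Transcripts were quantified by SYBR Green qPCR. Group differences were tested by one-way ANOVA at p<0.05.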
For orientation: Real-time PCR tracks product formation cycle by cycle.

Assay [6] deals with EpH4. Briefly: Upregulation of sfn mRNA in mouse EpH4 cells at 5 uM after 24 hrs by qRT-PCR analysis. Format: functional, cell-based. A digest of the protocol: as §1
The subject of assay [7] is 4T1. In words: Growth inhibition of mouse 4T1 cells BPTF knock down assessed as reduction cell viability 15 uM in presence of doxorubicin incubated for 4 days by MTS assay relative to control. In kind it is functional, cell-based. The note with it: time 4.0 day. The method, boiled down:
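4T1 cells with shRNA BPTF knockdown, grown in DMEM with 10% FBS, 2 mM glutamine and pen-strep, were seeded at 4000/well and allowed to adhere overnight. They were treated 4 days in complete medium with one of three inhibitor doses chosen from toxicity curves, combined with 50 nM doxorubicin. MTS absorbance was read at 490 nm. Fraction survival was set against untreated cells (1.0) and blank (0.0).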

Assay [8] has as its system EpH4. Briefly: Upregulation of Myc mRNA in mouse EpH4 cells at 5 uM after 24 hrs by qRT-PCR analysis. Format: functional, cell-based. The method, boiled down: as §1
In assay [9] the target is T3, Histone acetyltransferase KAT2B. In words: Binding affinity to 5FW-labeled PCAF (unknown origin) expressed in Escherichia coli BL21 (DE3) cells at 7.4 to 200 uM by PrOF NMR analysis. The note with it: dose 7.4-200 µM. A digest of the protocol:
(§2)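 Protein-observed 19F NMR with 5-fluorotryptophan-labelled protein. Each ligand is titrated and the change in chemical shift relative to a control sample is plotted against ligand concentration to give a binding isotherm. Kd is taken from a fit to the quadratic binding equation, which uses total ligand and total protein concentrations.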
Target sequence in this assay (Q92831 whole entry, looked up): as the sequence (Q92831 whole entry) above

For assay [10], the target named is Chromatin remodeling regulator CECR2 (Homo sapiens) (UniProt Q9BXF3). In words: Binding affinity to 5FW-labeled CECR2 (unknown origin) expressed in Escherichia coli BL21 (DE3) cells at 7.4 to 200 uM by PrOF NMR analysis. The note with it: dose 7.4-200 µM. The method, boiled down: as §2
Assay [11] has the same target. Briefly: Inhibition of CECR2 (unknown origin) at 140 nM by BROMOscan method relative to control.
Assay [12] addresses T1, Bromodomain-containing protein 4. Briefly: Binding affinity to BRD4 BD1 (unknown origin) by BROMOscan method.
The target in assay [13] is Histone acetyltransferase KAT2A (Homo sapiens) (UniProt Q92830). In words: Inhibition of GCN5L2 (unknown origin) at 140 nM by BROMOscan method relative to control.
Assay [14] has as its system 4T1. In words: Growth inhibition of mouse 4T1 cells assessed as reduction cell viability 2.5 to 8 uM in presence of doxorubicin incubated for 4 days by MTS assay relative to control. Format: functional, cell-based. Particulars: dose 2.5-8 µM, time 4.0 day. The method, boiled down:
(§3)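 Mouse 4T1 breast cancer cells in DMEM with 10% FBS, 2 mM glutamine and penicillin-streptomycin, 4000 cells/well, adhered overnight. Three inhibitor doses, chosen from toxicity curves, given for 4 days alone or with 50 nM doxorubicin, also in shRNA BPTF-knockdown cells. MTS absorbance read at 490 nm; fraction survival scaled to untreated cells (1.0) and blank (0.0); N=3, mean ± SEM.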
A general note: Formazan colour is commonly taken as a measure of viable cells.

Assay [15] relates to 4T1. Briefly: Growth inhibition of mouse 4T1 cells assessed as reduction cell viability 5 to 15 uM in presence of doxorubicin incubated for 4 days by MTS assay relative to control. Format: functional, cell-based. Particulars: dose 5-15 µM, time 4.0 day. A digest of the protocol:
as §3

Calls of active or inactive are those of the source. The calls are words filed in the database; no cut-off is given here.

As usually defined, the IC50 is the concentration that inhibits the measured activity by half. One may read the Kd as the constant that tells how readily two partners part at equilibrium. A lower Kd goes with tighter binding.

Chain of Chromatin remodeling regulator CECR2 (Homo sapiens) (Q9BXF3 whole entry, looked up): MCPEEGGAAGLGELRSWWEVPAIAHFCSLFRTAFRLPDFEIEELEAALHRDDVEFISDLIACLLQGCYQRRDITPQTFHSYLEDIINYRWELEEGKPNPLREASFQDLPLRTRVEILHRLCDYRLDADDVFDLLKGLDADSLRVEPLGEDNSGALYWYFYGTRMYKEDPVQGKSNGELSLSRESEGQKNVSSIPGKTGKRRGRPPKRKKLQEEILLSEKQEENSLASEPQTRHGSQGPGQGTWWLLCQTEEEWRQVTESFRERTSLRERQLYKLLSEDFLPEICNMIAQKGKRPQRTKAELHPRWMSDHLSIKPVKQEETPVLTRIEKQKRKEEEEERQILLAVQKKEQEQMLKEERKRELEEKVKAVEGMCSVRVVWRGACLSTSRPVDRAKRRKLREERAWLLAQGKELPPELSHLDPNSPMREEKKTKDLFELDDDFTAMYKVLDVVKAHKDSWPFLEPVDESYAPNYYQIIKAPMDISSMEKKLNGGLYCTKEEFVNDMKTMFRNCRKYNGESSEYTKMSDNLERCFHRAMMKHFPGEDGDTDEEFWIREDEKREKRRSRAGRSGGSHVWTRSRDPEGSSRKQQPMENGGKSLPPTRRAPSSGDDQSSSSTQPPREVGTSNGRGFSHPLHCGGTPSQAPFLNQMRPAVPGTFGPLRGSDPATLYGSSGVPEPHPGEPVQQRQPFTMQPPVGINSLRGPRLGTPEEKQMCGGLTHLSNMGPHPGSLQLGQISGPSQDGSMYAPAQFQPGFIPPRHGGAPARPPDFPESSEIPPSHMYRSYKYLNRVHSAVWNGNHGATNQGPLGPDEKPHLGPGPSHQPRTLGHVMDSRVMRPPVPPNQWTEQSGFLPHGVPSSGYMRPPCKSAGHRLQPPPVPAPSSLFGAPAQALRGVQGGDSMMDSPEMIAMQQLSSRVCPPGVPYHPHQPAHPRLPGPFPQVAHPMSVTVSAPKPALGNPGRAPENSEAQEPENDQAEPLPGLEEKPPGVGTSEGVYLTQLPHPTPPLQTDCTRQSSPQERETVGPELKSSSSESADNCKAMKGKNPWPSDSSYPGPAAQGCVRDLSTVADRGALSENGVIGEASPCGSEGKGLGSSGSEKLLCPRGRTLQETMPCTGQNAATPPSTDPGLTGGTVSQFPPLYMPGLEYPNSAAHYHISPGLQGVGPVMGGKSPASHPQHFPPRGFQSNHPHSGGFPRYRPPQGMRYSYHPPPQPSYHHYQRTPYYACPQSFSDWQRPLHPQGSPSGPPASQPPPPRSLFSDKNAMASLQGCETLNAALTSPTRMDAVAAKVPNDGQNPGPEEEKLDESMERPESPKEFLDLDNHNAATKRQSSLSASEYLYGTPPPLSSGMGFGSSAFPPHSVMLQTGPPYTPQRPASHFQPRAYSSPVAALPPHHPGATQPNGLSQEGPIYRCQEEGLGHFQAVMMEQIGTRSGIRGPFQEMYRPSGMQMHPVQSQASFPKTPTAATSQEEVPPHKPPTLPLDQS
Chain of Histone acetyltransferase KAT2A (Homo sapiens) (Q92830 2-837 limits assumed): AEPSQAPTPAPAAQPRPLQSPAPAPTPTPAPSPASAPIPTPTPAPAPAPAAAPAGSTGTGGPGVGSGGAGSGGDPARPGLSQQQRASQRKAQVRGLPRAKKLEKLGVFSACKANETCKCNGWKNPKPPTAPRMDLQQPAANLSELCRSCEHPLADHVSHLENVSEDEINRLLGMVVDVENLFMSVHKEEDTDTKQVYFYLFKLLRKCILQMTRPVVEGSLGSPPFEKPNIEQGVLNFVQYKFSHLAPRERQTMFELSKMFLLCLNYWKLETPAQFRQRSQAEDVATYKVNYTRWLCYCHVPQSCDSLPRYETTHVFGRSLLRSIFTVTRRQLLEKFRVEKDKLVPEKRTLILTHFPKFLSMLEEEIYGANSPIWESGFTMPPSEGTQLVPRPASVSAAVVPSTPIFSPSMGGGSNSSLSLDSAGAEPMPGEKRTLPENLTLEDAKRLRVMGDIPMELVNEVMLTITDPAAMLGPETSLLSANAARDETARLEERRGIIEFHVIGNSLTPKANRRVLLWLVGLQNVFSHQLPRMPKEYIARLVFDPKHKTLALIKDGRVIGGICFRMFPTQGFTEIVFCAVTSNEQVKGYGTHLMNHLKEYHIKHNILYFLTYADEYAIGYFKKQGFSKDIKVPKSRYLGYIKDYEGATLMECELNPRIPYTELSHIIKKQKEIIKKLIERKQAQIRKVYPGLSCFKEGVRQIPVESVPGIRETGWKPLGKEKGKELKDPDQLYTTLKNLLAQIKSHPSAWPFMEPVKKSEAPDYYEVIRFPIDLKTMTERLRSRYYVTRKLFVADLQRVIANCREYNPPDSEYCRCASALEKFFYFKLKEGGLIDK

As to `CC(C)n1ncc(Nc2ccc(CN)cc2)c(Cl)c1=O`, the half-inhibitory concentration (IC50) entry in assay [1] is “Not Active”.

Compound `CN(C)CCCOc1ccc(-c2cc(NCCCn3cccn3)nc(S(C)(=O)=O)n2)cc1` registered a Kd in assay [2] of 120000 nM.

With `Cn1ncc(Nc2ccc(CCN)cc2)c(Br)c1=O`, the Kd in assay [3] was 0.24 nM; in [4], 14 nM.

Consider `COC(=O)c1cccc(NC(=O)N[C@H]2CCN(c3ccnc(Nc4ccc(F)cc4)n3)C2)c1`, for which the result in the assay with EpH4 [5], in the assay with EpH4 [6] and in the assay with EpH4 [8] was inactive. Besides, the “growth inhibition (GI)” value in the assay with 4T1 [7] is “Active”.

`Cn1ncc(Nc2ccc(CCN)cc2)c(Cl)c1=O`: the outcome in assay [9] and in assay [10] was Active. Further, the IC50 in assay [1] (read-out: IC50) was determined as 31000 nM. Further, the inhibition result in assay [11] and in assay [13] was “Active” in each case. Also, in assay [12], the Kd was determined as 2200 nM. The “growth inhibition (GI)” value with 4T1 [14] was “Active”.

Consider `CN(C)CCCc1ccc(Nc2cnn(C)c(=O)c2Cl)cc1`, for which the values for the Kd in assay [3] and in assay [4] were 230 nM and 370 nM, respectively.

For `CN(C)CCc1ccc(Nc2cnn(C)c(=O)c2Cl)cc1`, in the assay with 4T1 [15], the “growth inhibition (GI)” value was “Active”. The outcome in the assay on EpH4 [5] and in the assay on EpH4 [8] was inactive. Besides, the outcome with EpH4 [6] was Active.

Values taken from ChEMBL document CHEMBL4825756, “New Design Rules for Developing Potent Cell-Active Inhibitors of the Nucleosome Remodeling Factor (NURF) via BPTF Bromodomain Inhibition” (J Med Chem, 2021).
